# In ChEMBL document CHEMBL1671723, “Bioavailability and efficacy of levofloxacin against Francisella tularensis in the common marmoset (Callithrix jacchus)” (Antimicrob Agents Chemother, 2010):
# Calls of active or inactive are those of the source. The calls are words filed in the database; no cut-off is given here.
# What was measured:
# [1] = Cmax in human at 500 mg, po QD measured on day 10 by […] analysis; settings: in vivo
# Homo sapiens [2] = assay: AUC (0 to infinity) in human at 500 mg, po QD measured on day 10 by […] analysis; assay type: ADME, organism-based, Plasma; parameters: dose 500 mg, route oral, time infinity; settings: in vivo
# [3] = Tmax in human at 500 mg, po QD measured on day 10 by […] analysis; assay type: ADME, organism-based; settings: in vivo
# [4] = Half life in human at 500 mg, po QD measured on day 10 by LS/MS/MS analysis; assay type: ADME, organism-based; settings: in vivo
# [5] = Tmax in common marmoset at 40 mg/kg, po BID measured on day 7 by […] analysis; assay type: ADME, organism-based, Callithrix jacchus; parameters: dose 40 mg/kg, route oral; settings: in vivo
# Summary of the method: (§1)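 Oral levofloxacin, 40 mg/kg twice daily in banana milkshake for 7 consecutive days. Day-7 sampling: predose and 1, 4 and 8 h (group A, n=3); 0.5, 2, 6 and 12 h (group B, n=3). Lithium-heparin plasma was held at −70°C and quantified by LC-MS/MS-ESI against spiked-plasma standards (0.1–50 μg/ml). PK parameters were derived.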
# Callithrix jacchus [6] = assay: AUC in common marmoset at 40 mg/kg, po BID measured on day 7 by […] analysis; assay type: ADME, organism-based, Plasma; parameters: dose 40 mg/kg, route oral; settings: in vivo; summary of the method: as §1
# [7] = Cmax in common marmoset at 40 mg/kg, po BID measured on day 7 by […] analysis; assay type: ADME, organism-based, Callithrix jacchus; parameters: dose 40 mg/kg, route oral; settings: in vivo; summary of the method: as §1
# [8] = Half life in common marmoset at 40 mg/kg, po BID measured on day 7 by […] analysis; assay type: ADME, organism-based, Callithrix jacchus; parameters: dose 40 mg/kg, route oral; settings: in vivo; summary of the method: as §1
# Callithrix jacchus [9] = assay: AUC in common marmoset at 40 mg/kg, po BID measured on day 1 by […] analysis; assay type: ADME, organism-based, Plasma; parameters: dose 40 mg/kg, route oral; settings: in vivo
# Summary of the method: (§2)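 Marmosets were dosed orally with 40 mg/kg levofloxacin twice daily in banana milkshake for 7 days. On day 1, group A (n=3) was bled predose and at 1, 4 and 8 h, and group B (n=3) at 0.5, 2, 6 and 12 h. Heparinised plasma was stored at −70°C and measured by LC-MS/MS-ESI (calibration 0.1–50 μg/ml). PK parameters were calculated.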
# [10] = Cmax in common marmoset at 40 mg/kg, po BID measured on day 1 by […] analysis; assay type: ADME, organism-based, Callithrix jacchus; parameters: dose 40 mg/kg, route oral; settings: in vivo; summary of the method: as §2
# [11] = Half life in common marmoset at 40 mg/kg, po BID measured on day 1 by […] analysis; assay type: ADME, organism-based, Callithrix jacchus; parameters: dose 40 mg/kg, route oral; settings: in vivo; summary of the method: as §2
# Callithrix jacchus [12] = assay: AUC in common marmoset at 40 mg/kg, po measured on day 1 by […] analysis; assay type: ADME, organism-based, Plasma; parameters: dose 40 mg/kg, route oral; settings: in vivo
# Summary of the method: (§3)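 Six marmosets (25–64 months, 310–560 g) received one oral 40 mg/kg levofloxacin dose in banana milkshake. Two groups of three were bled at 0.5, 2 and 6 h or at 1, 4 and 8 h. Lithium-heparin plasma was stored at −70°C and assayed by LC-MS/MS-ESI against a spiked-plasma calibration curve (0.1–50 μg/ml). PK parameters were derived from the pooled profile.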
# [13] = Half life in common marmoset at 40 mg/kg, po measured on day 1 by […] analysis; assay type: ADME, organism-based, Callithrix jacchus; parameters: dose 40 mg/kg, route oral; settings: in vivo; summary of the method: as §3
# [14] = Cmax in common marmoset at 40 mg/kg, po measured on day 1 by […] analysis; assay type: ADME, organism-based, Callithrix jacchus; parameters: dose 40 mg/kg, route oral; settings: in vivo; summary of the method: as §3
# [15] = Tmax in human at 500 mg, po by […] analysis; assay type: ADME, organism-based; settings: in vivo
# [16] = Half life in human at 500 mg, po by LS/MS/MS analysis; assay type: ADME, organism-based; settings: in vivo
# [17] = Cmax in human at 500 mg, po by […] analysis; settings: in vivo
# Homo sapiens [18] = assay: AUC (0 to infinity) in human at 500 mg, po by […] analysis; assay type: ADME, organism-based, Plasma; parameters: dose 500 mg, time infinity, route oral; settings: in vivo
# [19] = Half life in Rhesus monkey at 15 mg/kg followed by 4 mg/kg in 12 hrs dosing interval by LS/MS/MS analysis; assay type: ADME, organism-based, Macaca mulatta; settings: in vivo
# [20] = Tmax in Rhesus monkey at 15 mg/kg followed by 4 mg/kg in 12 hrs dosing interval by […] analysis; assay type: ADME, organism-based, Macaca mulatta; settings: in vivo
# [21] = Cmax in Rhesus monkey at 15 mg/kg followed by 4 mg/kg in 12 hrs dosing interval by […] analysis; assay type: ADME, organism-based, Macaca mulatta; parameters: dose 15 mg/kg; settings: in vivo
# Rhesus monkey [22] = assay: AUC (0 to infinity) in Rhesus monkey at 15 mg/kg followed by 4 mg/kg in 12 hrs dosing interval by […] analysis; assay type: ADME, organism-based, Macaca mulatta, Plasma; parameters: dose 15 mg/kg, time infinity; settings: in vivo
# [23] = Half life in Rhesus monkey at 15 mg/kg by LS/MS/MS analysis; assay type: ADME, organism-based, Macaca mulatta; parameters: dose 15 mg/kg; settings: in vivo
# [24] = Tmax in Rhesus monkey at 15 mg/kg by […] analysis; assay type: ADME, organism-based, Macaca mulatta; parameters: dose 15 mg/kg; settings: in vivo
# [25] = Cmax in Rhesus monkey at 15 mg/kg by […] analysis; assay type: ADME, organism-based, Macaca mulatta; parameters: dose 15 mg/kg; settings: in vivo
# Rhesus monkey [26] = assay: AUC (0 to infinity) in Rhesus monkey at 15 mg/kg by […] analysis; assay type: ADME, organism-based, Macaca mulatta, Plasma; parameters: time infinity, dose 15 mg/kg; settings: in vivo
# Francisella tularensis = assay: Antimicrobial activity against Francisella tularensis SCHU S4 infected in common marmoset assessed as survival of marmoset at 16.5 mg/kg BID for 10 days measured on day 24; assay type: functional, organism-based; parameters: dose 16.5 mg/kg
smiles,measurement,setting,value
C[C@H]1COc2c(N3CCN(C)CC3)c(F)cc3c(=O)c(C(=O)O)cn1c23.C[C@H]1COc2c(N3CCN(C)CC3)c(F)cc3c(=O)c(C(=O)O)cn1c23.O [LEVOFLOXACIN],Cmax,[1],5700 ng/mL
same,AUC,Homo sapiens [2],47500 ng·h/mL
same,Tmax,[3],1.1 h
same,half-life,[4],7.6 h
same,Tmax,[5],0.5 h
same,AUC,Callithrix jacchus [6],81.4 µg/mL/h
same,Cmax,[7],20900 ng/mL
same,half-life,[8],2.3 h
same,AUC,Callithrix jacchus [9],63.6 µg/mL/h
same,Cmax,[10],16500 ng/mL
same,half-life,[11],2.4 h
same,AUC,Callithrix jacchus [12],112.4 µg/mL/h
same,half-life,[13],3.9 h
same,Cmax,[14],18800 ng/mL
same,Tmax,[15],1.5 h
same,half-life,[16],6.4 h
same,Cmax,[17],8500 ng/mL
same,AUC,Homo sapiens [18],56300 ng·h/mL
same,half-life,[19],3.4 h
same,Tmax,[20],2.2 h
same,Cmax,[21],5300 ng/mL
same,AUC,Rhesus monkey [22],33400 ng·h/mL
same,half-life,[23],2 h
same,Tmax,[24],1.5 h
same,Cmax,[25],5100 ng/mL
same,AUC,Rhesus monkey [26],21300 ng·h/mL
same,Activity,Francisella tularensis,Active
